A selection: hits, their analogues and other compounds. The true share with any hit is near 1.9%.
IDE act: boosts human insulin-degrading enzyme activity in HEK cells; FAbeta-B cleavage, fluorescence polarization; 0% vehicle, 100% cell-free pure enzyme wells; activation, % at 5.96 µM; actives 0.073% (n = 340,000); P14735;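 active = activation above the mean of all tested compounds plus 3 SD, set per screening campaign, cut at about 17% in these data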
IDE cell inh: cellular human IDE inhibition; HEK cells, FAbetaB cleavage, fluorescence polarization; inhibition, % at 5.59 µM; actives 0.41% (n = 320,000); AID 434962;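 active = percent inhibition above the average of all tested compounds plus 3 SD, set per screening campaign, cut at about 16% in these data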;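 note: IDE supplied by intact live HEK cells; FP after avidin binding of uncleaved biotin substrate so inhibition keeps polarization high; 0% = DMSO wells and 100% = 60 µM reference IDE inhibitor Ii1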
UBC13 polyUb: human UBC13 polyubiquitination inhibition; P61088; inhibition, % at 20 µM; actives 0.47% (n = 330,000); UBC13 polyubiquitin chain formation, TR-FRET; in the data active = inhibition above about 45%, passing the limit was not always enough
PHOSPHO1 inh: PHOSPHO1 (human) inhibition; Q8TCT1; recombinant PHOSPHO1, absorbance phosphatase assay; inhibition, % at 13.3 µM; actives 1.1% (n = 290,000); AID 1565; in the data active = inhibition above about 60%
proCasp7 act: counter-screen for procaspase-3 activators: activators of human procaspase-7; P55210; recombinant procaspase-7, Ac-DEVD-pNA absorbance 405 nm; D23A/D198A/D206A triple mutant, cannot self-cleave; scale: DMSO 0, 5 µM enzyme 100; activation, % at 8.5 µM; actives 0.093% (n = 330,000); AID 463210;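 active = percent activation above the screen-wide mean plus 3 SD, cut at about 25% in these data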
Target sequence (P55210 whole entry D23A/D198A/D206A): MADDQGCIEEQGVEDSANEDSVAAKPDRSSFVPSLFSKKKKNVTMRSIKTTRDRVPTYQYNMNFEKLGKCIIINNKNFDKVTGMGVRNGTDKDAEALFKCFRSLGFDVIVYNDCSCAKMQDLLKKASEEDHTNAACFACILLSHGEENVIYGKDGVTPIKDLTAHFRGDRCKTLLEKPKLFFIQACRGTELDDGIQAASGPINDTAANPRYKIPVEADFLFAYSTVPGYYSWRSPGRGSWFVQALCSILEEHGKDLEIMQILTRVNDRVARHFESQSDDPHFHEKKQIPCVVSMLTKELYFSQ
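buffer or medium = Zinc-free HEPES/NaCl buffer, pH 7.4 | material = Procaspase-7 triple mutant (PC-7 D3A) | input = 2 µM procaspase-7 mutant as dispensed | signal = Epi-absorbance of released pNA at 405 nm, two timepoints | timing = 1 h preincubation, 2 h reaction | replicates = singlicate compound testing | evaluation = % activation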
procasp3 activ: activators of human procaspase-3. P42574. actives 0.11% (n = 330,000). activation, % at 8.5 µM. recombinant procaspase-3 D3A, Ac-DEVD-pNA absorbance 405 nm;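 active = activation above the mean of all tested compounds plus 3 SD, cut at about 21% in these data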;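 note: 0% = DMSO alone and 100% = DMSO wells spiked with extra 5 µM PC-3 D3A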
Target sequence (P42574 whole entry D9A/D28A/D175A): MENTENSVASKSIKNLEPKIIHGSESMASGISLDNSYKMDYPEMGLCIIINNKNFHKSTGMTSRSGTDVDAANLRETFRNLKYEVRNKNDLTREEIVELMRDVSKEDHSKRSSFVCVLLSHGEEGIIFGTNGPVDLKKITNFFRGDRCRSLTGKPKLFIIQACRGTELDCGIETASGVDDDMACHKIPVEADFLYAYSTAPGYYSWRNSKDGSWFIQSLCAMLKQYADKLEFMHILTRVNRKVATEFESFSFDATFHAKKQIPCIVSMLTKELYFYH
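Test system: Procaspase-3 D3A mutant; medium: Zinc-free HEPES/NaCl buffer with 0.01% Triton X-100 at pH 7.4; reagent: DEVD-pNA substrate; doses: one concentration, 8.5 µM nominal, 0.8% DMSO; times: 1 h preincubation plus 2 h reaction at 25 °C; signal: Epi-absorbance at 405 nm of released p-nitroaniline, 0 and 120 min; replicates: singlicate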
* = called active by the depositor; u = inconclusive; x = not tested or not shown.

SMILES	IDE act	IDE cell inh	UBC13 polyUb	PHOSPHO1 inh	proCasp7 act	procasp3 activ
O=C(Nc1nccs1)c1ccc2c(c1)C(=O)N(Cc1cccnc1)C2=O	10.9	-0.7	8.1	22.2	1.4	-0.4
CCc1ccc(C(c2c(C)nn(-c3ccccc3)c2N)c2c(C)nn(-c3ccccc3)c2N)cc1	6.8	-4.4	-10.3	-10.5	1.7	-5.8
CCn1c(SCC(=O)Nc2ccc3c(c2)OCO3)nc2c1c(=O)n(C)c(=O)n2C	2.2	3.9	0.7	-11.8	2.6	5.2
c1ccc(-c2nnc3nc(N4CCCCC4)nc(N4CCCCC4)n23)cc1	6.4	x	x	x	x	x
CCOC(=O)c1c(NC(=O)C2CCCO2)sc(C(=O)OC(C)(C)C)c1C (stereo unspecified)	0.1	6.8	15.5	83.2*	-2.1	-4.3
O=C(NCc1ccccc1)c1ccc(S(=O)(=O)NCc2ccco2)cc1	-0.8	2.3	-8.8	22.5	-0.5	1.6
CCOC(=O)N1CCc2c(sc3c2C(=O)NC(c2ccccc2)N3)C1 (stereo unspecified)	2.7	1.8	-21.9	66.1*	-10.7	-6.5
COc1ccc(S[C@@H](CCN2CC[C@H](O)CCC2=O)c2ccccc2)cc1	-23.7	8.8	-4.5	x	-4.1	5.7
CC1(C)CC(=O)C(Sc2nnc(-c3ccc(NS(C)(=O)=O)cc3)n2Cc2ccco2)C(=O)C1	4.2	0.2	3.2	95.7*	-8.7	-7.1
CC(=O)Nc1nc2n(n1)C(c1ccccc1)C=C(c1ccccc1)N2 (stereo unspecified)	3.7	2.3	13.0	-2.2	-2.1	3.9
O=C(N/N=C/c1c[nH]c2ccc(Br)cc12)c1ccn(Cc2ccc(Cl)cc2)n1	1.2	1.2	-10.2	62.0*	-5.1	9.9
COc1ccccc1C(=O)Nc1nnc(-c2ccco2)s1	2.2	-6.4	-0.2	38.0	-4.7	-8.1
CCC(C(=O)O)n1nnc(-c2ccc(OCc3ccccc3)c(OC)c2)n1 (stereo unspecified)	x	0.6	10.5	x	-6.0	5.3
COc1cccc(CC(NC(C)=O)C(=O)NC2CCN(S(=O)(=O)c3ccc(NC(C)=O)cc3)CC2)c1 (stereo unspecified)	4.8	1.4	1.6	16.8	7.9	0.6
COc1c(C=O)cc2c3c1CCCN3CCC2	3.7	2.0	6.1	13.9	-2.6	9.2
Cc1[nH]c(=O)cc2ccccc12	-1.0	0.5	-0.4	93.8*	0.0	-6.7
O=C(NCC(=O)N(c1ccccc1)C(C(=O)NC1CCCCC1)c1cccnc1)c1cccs1 (stereo unspecified)	-0.8	2.5	7.9	63.2*	-8.6	-1.4
Cc1cccc(C(C)C)c1NC(=O)COC(=O)CCN1C(=O)C2CC=CCC2C1=O (stereo unspecified)	1.1	7.2	1.0	70.2*	1.1	11.5
O=C(NCc1ccncc1)c1ccc(N2CCCC2)c([N+](=O)[O-])c1	-0.1	2.2	-14.0	9.5	-1.3	1.9
C/C(=N/Nc1nc(-c2ccc(Cl)cc2)cs1)c1cccs1	1.3	-0.9	-10.2	92.4*	-18.9	-20.1
Cc1ccc(NC(=O)c2ccc3c(c2)C(=O)N(Cc2cccnc2)C3=O)c(C)c1	0.5	-9.8	-5.2	61.0*	9.9	3.7
O=C(OCC(=O)N1CCN(C(=O)c2ccco2)CC1)c1cc(-c2ccco2)nc2ccccc12	-0.4	3.7	22.1	68.9*	-6.7	-2.1
COc1ccccc1CNC(=O)CN1C(=O)NC(c2ccccc2)(c2ccccc2)C1=O	2.5	6.1	u	x	10.2	2.9
Cc1ccc(OCC(O)CN2CCN(c3ccccc3)CC2)cc1 (stereo unspecified)	1.9	-2.0	4.4	-4.2	9.5	2.9
O=c1cc(-c2ccccc2)nc2cc(-c3ccc(Br)cc3)[nH]n12	-1.4	-1.9	2.1	39.4	-4.6	-1.4
SMILES	IDE act	IDE cell inh	UBC13 polyUb	PHOSPHO1 inh	proCasp7 act	procasp3 activ
CC(C)C(=O)Nc1ccc(NC(=O)c2ccc(COc3ccccc3)cc2)cc1	1.1	1.4	-19.3	3.1	1.9	-1.5
Cc1ccc(N2CC(O)(c3cccs3)[N+]3=C2CCCC3)cc1 (stereo unspecified)	-2.3	-2.3	-7.8	60.9*	1.0	1.9
O=C(Cc1ccc(S(=O)(=O)N2CCCC2)s1)Nc1nc2c(s1)CCCC2	2.8	0.1	-2.6	61.4*	-11.3	-6.5
Cc1nc(NC(=O)CSC2=NCCS2)sc1C(=O)N(C)C	0.6	-0.8	6.1	14.7	6.0	-2.8
CCOC(=O)c1sc(NC(=O)CCC(=O)O)nc1C	-0.1	1.5	2.8	-0.8	8.3	1.6
CN(C)S(=O)(=O)c1ccc(Cl)c(C(=O)Nc2cccc3ncccc23)c1	0.7	5.1	8.7	4.1	6.9	-3.2
COc1ccc(CC(=O)NNC(=S)Nc2ccccc2)cc1Br	-7.0	-3.1	-8.0	93.0*	-8.7	-6.7
Cc1cc(C)n(-c2ccc(NC(=O)C3CCCCN3C(=O)c3ccc(C)s3)cc2)n1 (stereo unspecified)	3.8	1.1	-1.3	40.3	1.0	7.5
CCOC(=O)CNC(=O)C1CCC(CNS(=O)(=O)c2cccc3nsnc23)CC1 (stereo unspecified)	6.2	5.4	-5.1	64.9*	-4.7	7.0
COc1ccc(CNC(=O)CC23CC4CC(CC(C4)C2)C3)cc1OC	6.3	-2.4	4.5	-5.5	4.1	-1.7
CC(=O)c1ccc(NC(=O)c2ccc3nc(-c4ccco4)c(-c4ccco4)nc3c2)cc1	-1.6	1.4	27.9	97.9*	-17.2	-11.1
Cc1cccc(N=C2Sc3nc4c(C)c(C)ccc4cc3CN2CCN2CCOCC2)c1	-1.2	-3.3	5.1	81.3*	-1.6	6.9
COc1cccc2c1-c1c(C(=O)O)cccc1C2=O	1.8	-2.9	-8.1	13.9	-1.1	6.8
O=C(CSC1=NNC(c2ccccn2)S1)Nc1ccccc1 (stereo unspecified)	-3.3	24.9*	11.7	-116.2	-35.1	-40.7
Cc1cccc(C(c2c(C)nn(-c3ccccc3)c2N)c2c(C)nn(-c3ccccc3)c2N)c1	0.7	4.7	4.6	97.2*	10.1	-0.8
CSc1ncc(Cl)c(C(=O)Nc2ccccc2Br)n1	3.4	-1.3	1.5	32.1	-2.3	7.2
CC1(C)CC(=O)C2=C(C1)c1c(ccc3ccccc13)NC2c1ccc(OCC(=O)O)cc1 (stereo unspecified)	-3.1	-1.5	-1.2	55.1	3.6	0.1
COc1ccc(C(=O)Nc2nnc(-c3ccco3)s2)cc1	3.1	0.1	0.2	73.0*	15.1	6.8
CCC1(C)Cc2c(sc3c2c2ncnn2c2nnc(SCC(=O)NCc4ccco4)n32)CO1 (stereo unspecified)	-0.1	6.6	-5.5	65.4*	11.6	-3.6
CS(=O)(=O)N(CC(=O)N1CCN(c2ccccc2)CC1)c1cccc(Br)c1	2.2	-2.2	-0.6	98.4*	6.0	7.0
Cc1ccc(-c2nn(-c3cccc(F)c3)cc2CN2CCN(c3ccccn3)CC2)o1	5.9	6.8	2.6	39.7	7.2	-2.7
COc1ccc(CC(=O)NCC2(c3ccc(OC)c(OC)c3)CCOCC2)cc1	1.1	4.8	-4.9	10.7	0.4	1.6
CCC(O)C1CCN(C(=O)c2ccc(OC3CCN(Cc4ccccn4)CC3)cc2)CC1 (stereo unspecified)	-0.3	7.5	-0.5	70.1*	-5.5	11.4
Cc1ccc(CSc2sc(C(=O)c3ccccc3)c(N)c2C#N)cc1	3.6	-0.6	-8.4	96.6*	-14.0	-5.3
